Results taken from ChEMBL document CHEMBL1139922, “Discovery and structure-activity relationship studies of indole derivatives as liver X receptor (LXR) agonists” (Bioorg Med Chem Lett, 2007).

Legend:
HepG2 = test: Ratio of induction of lipogenesis in HepG2 cells at 10 uM to control after 24 hrs; type: functional, Homo sapiens
[1] = target: T1, Oxysterols receptor LXR-beta (Homo sapiens, UniProt P55055); test: Agonist activity at LXRbeta LBD by HTRF cofactor peptide recruitment assay; type: functional
T1 sequence (P55055 whole entry): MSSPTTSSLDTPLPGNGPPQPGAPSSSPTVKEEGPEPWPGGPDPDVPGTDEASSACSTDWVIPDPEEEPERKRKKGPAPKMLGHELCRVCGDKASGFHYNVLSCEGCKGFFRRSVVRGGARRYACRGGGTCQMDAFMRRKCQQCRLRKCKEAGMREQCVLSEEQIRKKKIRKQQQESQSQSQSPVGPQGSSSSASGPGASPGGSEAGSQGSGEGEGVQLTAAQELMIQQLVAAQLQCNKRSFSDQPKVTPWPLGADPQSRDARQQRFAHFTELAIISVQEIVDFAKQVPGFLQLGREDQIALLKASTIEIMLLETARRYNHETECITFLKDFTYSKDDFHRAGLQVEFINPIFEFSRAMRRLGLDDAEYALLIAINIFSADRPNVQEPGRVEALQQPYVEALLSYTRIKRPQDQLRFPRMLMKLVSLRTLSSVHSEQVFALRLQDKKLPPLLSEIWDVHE

HepG2 (Homo sapiens) = test: Ratio of induction of SREBP1c gene expression in HepG2 cells at 10 uM to control
THP-1 [2] = test: Ratio of induction of ABCA1 gene expression in THP1 cells at 10 uM to control; type: functional, Homo sapiens
[3] = target: T1, Oxysterols receptor LXR-beta; test: Activation of LXRbeta co-transfected in COS7 cells with RXRalpha by reporter transactivation assay; type: functional, cell-based, COS-7
Summary of the method: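 Cells exposed to vehicle or compound for 16 h; LXR reporter activation read as luciferase activity in cell lysate. EC50 derived from means of quadruplicate samples, single experiment.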

THP-1 [4] = test: Ratio of induction of cholesterol efflux in THP1 cells at 10 uM to control after 18 hrs; type: functional, Homo sapiens
[5] = target: T2, Oxysterols receptor LXR-alpha (Homo sapiens, UniProt Q13133); test: Agonist activity at LXRalpha LBD by HTRF cofactor peptide recruitment assay; type: functional
T2 sequence (Q13133 whole entry): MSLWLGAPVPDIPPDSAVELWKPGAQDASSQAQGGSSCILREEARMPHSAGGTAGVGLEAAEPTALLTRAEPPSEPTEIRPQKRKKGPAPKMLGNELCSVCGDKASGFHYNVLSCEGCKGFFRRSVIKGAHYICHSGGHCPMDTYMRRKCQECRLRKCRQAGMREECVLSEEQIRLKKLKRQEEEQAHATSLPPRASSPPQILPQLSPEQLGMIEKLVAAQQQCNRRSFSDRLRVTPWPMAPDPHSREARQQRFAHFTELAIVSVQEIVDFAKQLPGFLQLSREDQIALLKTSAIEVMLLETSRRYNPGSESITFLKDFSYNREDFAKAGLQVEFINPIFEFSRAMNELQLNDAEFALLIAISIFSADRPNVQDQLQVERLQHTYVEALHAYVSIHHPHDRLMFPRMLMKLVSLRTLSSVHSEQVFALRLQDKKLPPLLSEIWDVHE

THP-1 [6] = test: Induction of cholesterol efflux in THP1 cells after 18 hrs; type: functional, cell-based; conditions: Homo sapiens, THP-1, 18 h

SMILES: CC(C)(C)OC(=O)n1c(-c2ccc3c(c2)CC(NS(=O)(=O)c2ccccc2)C3)cc2ccccc21 (configuration not stated)
- Ratio (HepG2): 3.1
- EC50 [1]: 190 nM
- Ratio (HepG2 (Homo sapiens)): 3.1
- Ratio (THP-1 [2]): 8.4
- EC50 [3]: 65 nM
- Ratio (THP-1 [4]): 1.6
- EC50 [5]: 1500 nM
- EC50 (THP-1 [6]): 680 nM

SMILES: CC(C)(C)OC(=O)n1c(-c2ccc3c(c2)CC(NS(=O)(=O)c2ccc(-c4ccccc4)cc2)C3)cc2ccccc21 (configuration not stated)
- EC50 [1]: 2100 nM

SMILES: Cc1ccc(S(=O)(=O)NC2Cc3ccc(-c4cc5ccccc5n4C(=O)OC(C)(C)C)cc3C2)cc1 (configuration not stated)
- EC50 [1]: 430 nM

SMILES: CC(C)(C)OC(=O)n1c(-c2ccc3c(c2)CC(NS(=O)(=O)c2ccc(C(F)(F)F)cc2)C3)cc2ccccc21 (configuration not stated)
- EC50 [1]: 730 nM

SMILES: Cc1cccc(S(=O)(=O)NC2Cc3ccc(-c4cc5ccccc5n4C(=O)OC(C)(C)C)cc3C2)c1 (configuration not stated)
- EC50 [1]: 1330 nM

SMILES: COc1cccc(S(=O)(=O)NC2Cc3ccc(-c4cc5ccccc5n4C(=O)OC(C)(C)C)cc3C2)c1 (configuration not stated)
- EC50 [1]: 960 nM

SMILES: CC(C)(C)OC(=O)n1c(-c2ccc3c(c2)CC(NS(=O)(=O)c2cccc(C#N)c2)C3)cc2ccccc21 (configuration not stated)
- EC50 [1]: 460 nM

SMILES: COC(=O)c1ccccc1S(=O)(=O)NC1Cc2ccc(-c3cc4ccccc4n3C(=O)OC(C)(C)C)cc2C1 (configuration not stated)
- EC50 [1]: 600 nM

SMILES: CC(C)(C)OC(=O)n1c(-c2ccc3c(c2)CC(NS(=O)(=O)c2ccccc2C(=O)O)C3)cc2ccccc21 (configuration not stated)
- EC50 [1]: 3350 nM

SMILES: COc1ccccc1S(=O)(=O)NC1Cc2ccc(-c3cc4ccccc4n3C(=O)OC(C)(C)C)cc2C1 (configuration not stated)
- EC50 [1]: 600 nM

SMILES: CC(C)(C)OC(=O)n1c(-c2ccc3c(c2)CC(NS(=O)(=O)c2ccccc2C(F)(F)F)C3)cc2ccccc21 (configuration not stated)
- EC50 [1]: 800 nM

SMILES: CC(C)(C)OC(=O)n1c(-c2ccc3c(c2)CC(NS(=O)(=O)c2c(F)cccc2F)C3)cc2ccccc21 (configuration not stated)
- Ratio (HepG2): 3.2
- EC50 [1]: 90 nM
- Ratio (HepG2 (Homo sapiens)): 3
- Ratio (THP-1 [2]): 7.5
- EC50 [3]: 52 nM
- Ratio (THP-1 [4]): 1.7
- EC50 [5]: 570 nM
- EC50 (THP-1 [6]): 210 nM

SMILES: CC(C)(C)OC(=O)n1c(-c2ccc3c(c2)CC(NC(=O)c2ccccc2)C3)cc2ccccc21 (configuration not stated)
- EC50 [1]: 190 nM

SMILES: COc1ccccc1C(=O)NC1Cc2ccc(-c3cc4ccccc4n3C(=O)OC(C)(C)C)cc2C1 (configuration not stated)
- EC50 [1]: 470 nM

SMILES: CC(C)(C)OC(=O)n1c(-c2ccc3c(c2)CC(NC(=O)c2ccccc2O)C3)cc2ccccc21 (configuration not stated)
- EC50 [1]: 530 nM

SMILES: CC(C)(C)OC(=O)n1c(-c2ccc3c(c2)CC(NS(=O)(=O)c2cccs2)C3)cc2ccccc21 (configuration not stated)
- Ratio (HepG2): 1.7
- EC50 [1]: 110 nM
- Ratio (HepG2 (Homo sapiens)): 2.9
- Ratio (THP-1 [2]): 7.3
- EC50 [3]: 363 nM
- Ratio (THP-1 [4]): 1.5
- EC50 [5]: 540 nM
- EC50 (THP-1 [6]): 570 nM

SMILES: CC(C)(C)OC(=O)n1c(-c2ccc3c(c2)CC(NS(=O)(=O)Cc2ccccc2)C3)cc2ccccc21 (configuration not stated)
- EC50 [1]: 520 nM

SMILES: CC(C)(C)OC(=O)n1c(-c2ccc3c(c2)CC(NC(=O)Nc2ccccc2)C3)cc2ccccc21 (configuration not stated)
- EC50 [1]: 1500 nM

SMILES: CCS(=O)(=O)NC1Cc2ccc(-c3cc4ccccc4n3C(=O)OC(C)(C)C)cc2C1 (configuration not stated)
- EC50 [1]: 400 nM

SMILES: CC(C)(C)OC(=O)n1c(-c2ccc3c(c2)CC(NS(=O)(=O)c2ccc(F)cc2)C3)cc2ccccc21 (configuration not stated)
- Ratio (HepG2): 2
- EC50 [1]: 460 nM
- Ratio (HepG2 (Homo sapiens)): 2
- Ratio (THP-1 [2]): 11.4
- EC50 [3]: 120 nM
- Ratio (THP-1 [4]): 1.7
- EC50 [5]: 4300 nM
- EC50 (THP-1 [6]): 570 nM

SMILES: CC(C)(C)OC(=O)n1c(-c2ccc3c(c2)CC(NS(=O)(=O)c2ccccc2C#N)C3)cc2ccccc21 (configuration not stated)
- EC50 [1]: 60 nM

SMILES: CC(C)(C)OC(=O)n1c(-c2ccc3c(c2)CC(NS(=O)(=O)c2ccccc2F)C3)cc2ccccc21 (configuration not stated)
- EC50 [1]: 100 nM

SMILES: CC(C)(C)OC(=O)n1c(-c2ccc3c(c2)CC(NC(=O)c2ccccc2F)C3)cc2ccccc21 (configuration not stated)
- EC50 [1]: 170 nM

SMILES: CC(C)(C)OC(=O)n1c(-c2ccc3c(c2)CC(NS(=O)(=O)c2cccc(Cl)c2)C3)cc2ccccc21 (configuration not stated)
- EC50 [1]: 1810 nM

SMILES: Cc1ccccc1S(=O)(=O)NC1Cc2ccc(-c3cc4ccccc4n3C(=O)OC(C)(C)C)cc2C1 (configuration not stated)
- EC50 [1]: 200 nM

SMILES: CC(C)(C)OC(=O)n1c(-c2ccc3c(c2)CC(NS(=O)(=O)c2ccc(-c4ccon4)s2)C3)cc2ccccc21 (configuration not stated)
- Ratio (HepG2): 1.2
- EC50 [1]: 670 nM
- Ratio (HepG2 (Homo sapiens)): 2.1
- Ratio (THP-1 [2]): 7.5
- EC50 [3]: 336 nM
- Ratio (THP-1 [4]): 1.7
- EC50 [5]: > 30000 nM
- EC50 (THP-1 [6]): 590 nM

SMILES: CCc1ccc(S(=O)(=O)NC2Cc3ccc(-c4cc5ccccc5n4C(=O)OC(C)(C)C)cc3C2)cc1 (configuration not stated)
- EC50 [1]: 650 nM

SMILES: Cc1noc(C)c1S(=O)(=O)NC1Cc2ccc(-c3cc4ccccc4n3C(=O)OC(C)(C)C)cc2C1 (configuration not stated)
- EC50 [1]: 130 nM

SMILES: CC(C)(C)OC(=O)n1c(-c2ccc3c(c2)CC(NS(C)(=O)=O)C3)cc2ccccc21 (configuration not stated)
- EC50 [1]: 210 nM

SMILES: O=C(O)Cc1cccc(OCCCN(Cc2cccc(C(F)(F)F)c2Cl)CC(c2ccccc2)c2ccccc2)c1
- Ratio (HepG2): 2.7
- EC50 [1]: 35 nM
- Ratio (HepG2 (Homo sapiens)): 5.2
- Ratio (THP-1 [2]): 10.7
- Ratio (THP-1 [4]): 1.8
- EC50 [5]: 367 nM
- EC50 (THP-1 [6]): 10 nM

SMILES: O=S(=O)(c1ccccc1)N(CC(F)(F)F)c1ccc(C(O)(C(F)(F)F)C(F)(F)F)cc1 [T091317]
- EC50 (THP-1 [6]): 33 nM
